Measurements reported in ChEMBL document CHEMBL2040785, “Regioselective synthesis and antimicrobial studies of ester linked 1,4-disubstituted 1,2,3-bistriazoles” (2012).
≈ marks a conversion by molar mass, not a printed value.

Legend:
Assay type in all cases: functional
Bacillus subtilis = experiment: Antibacterial activity against Bacillus subtilis MTCC 441 after 24 hrs by serial dilution method; settings: MTCC 441, 24 h
Procedure, shortened: (§1)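 Tube serial dilution MIC. Compounds held as 100 µg/ml stocks and serially diluted in tubes of 1 ml sterile double strength nutrient broth to 50–3.12 µg/ml. Each tube was inoculated with 100 µL of bacterial suspension in sterile saline. Incubation at 37 ± 1 °C for 24 h. Norfloxacin was the reference drug and DMSO the solvent control.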

Escherichia coli = experiment: Antibacterial activity against Escherichia coli MTCC 7443 after 24 hrs by serial dilution method; settings: MTCC 7443, 24 h; procedure, shortened: as §1
Aspergillus niger = experiment: Antifungal activity against Aspergillus niger MTCC 282 after 120 hrs by serial dilution method; settings: MTCC 282, 120 h
Procedure, shortened: (§2)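 Tube serial dilution MIC in Sabouraud dextrose broth. Stocks of 100 µg/ml were diluted in 1 ml sterile medium to 50–3.12 µg/ml, and each tube was inoculated with 100 µL of fungal suspension in sterile saline. Incubation at 25 ± 1 °C, 48 h for C. albicans and 120 h for A. niger. Fluconazole was the reference drug and DMSO the solvent control.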

Candida albicans = experiment: Antifungal activity against Candida albicans MTCC 183 after 48 hrs by serial dilution method; settings: MTCC 183, 48 h; procedure, shortened: as §2

SMILES	MIC (Bacillus subtilis) [µM]	MIC (Escherichia coli) [µM]	MIC (Aspergillus niger) [µM]	MIC (Candida albicans) [µM]
O=C(OCc1cn(CCc2ccccc2)nn1)c1cccc(C(=O)OCc2cn(CCc3ccccc3)nn2)c1	23.3 (≈ 12.5 µg/mL)	23.3 (≈ 12.5 µg/mL)	23.3 (≈ 12.5 µg/mL)	23.3 (≈ 12.5 µg/mL)
O=C(CCCC(=O)OCc1cn(Cc2ccccc2)nn1)OCc1cn(Cc2ccccc2)nn1	26.3 (≈ 12.5 µg/mL)	26.3 (≈ 12.5 µg/mL)	26.3 (≈ 12.5 µg/mL)	13.5 (≈ 6.41 µg/mL)
O=C(OCc1cn(CCc2ccccc2)nn1)c1ccc(C(=O)OCc2cn(CCc3ccccc3)nn2)cc1	23.3 (≈ 12.5 µg/mL)	23.3 (≈ 12.5 µg/mL)	23.3 (≈ 12.5 µg/mL)	23.3 (≈ 12.5 µg/mL)
O=C(CC(=O)OCc1cn(Cc2ccccc2)nn1)OCc1cn(Cc2ccccc2)nn1	28 (≈ 12.5 µg/mL)	28 (≈ 12.5 µg/mL)	14 (≈ 6.25 µg/mL)	14 (≈ 6.25 µg/mL)
O=C(CCCC(=O)OCc1cn(CCc2ccccc2)nn1)OCc1cn(CCc2ccccc2)nn1	24.9 (≈ 12.5 µg/mL)	24.9 (≈ 12.5 µg/mL)	24.9 (≈ 12.5 µg/mL)	24.9 (≈ 12.5 µg/mL)
O=C(CCC(=O)OCc1cn(Cc2ccccc2)nn1)OCc1cn(Cc2ccccc2)nn1	27.1 (≈ 12.5 µg/mL)	27.1 (≈ 12.5 µg/mL)	27.1 (≈ 12.5 µg/mL)	13.5 (≈ 6.22 µg/mL)
O=C(CCCCC(=O)OCc1cn(Cc2ccccc2)nn1)OCc1cn(Cc2ccccc2)nn1	25.6 (≈ 12.5 µg/mL)	12.8 (≈ 6.25 µg/mL)	12.8 (≈ 6.25 µg/mL)	12.8 (≈ 6.25 µg/mL)
CCn1cc(C(=O)O)c(=O)c2cc(F)c(N3CCNCC3)cc21 [NORFLOXACIN]	9.8 (≈ 3.13 µg/mL)	9.8 (≈ 3.13 µg/mL)	–	–
O=C(CC(=O)OCc1cn(CCc2ccccc2)nn1)OCc1cn(CCc2ccccc2)nn1	26.3 (≈ 12.5 µg/mL)	26.3 (≈ 12.5 µg/mL)	26.3 (≈ 12.5 µg/mL)	26.3 (≈ 12.5 µg/mL)
O=C(CCCCC(=O)OCc1cn(CCc2ccccc2)nn1)OCc1cn(CCc2ccccc2)nn1	24.2 (≈ 12.5 µg/mL)	24.2 (≈ 12.5 µg/mL)	24.2 (≈ 12.5 µg/mL)	12.1 (≈ 6.25 µg/mL)
O=C(CCC(=O)OCc1cn(CCc2ccccc2)nn1)OCc1cn(CCc2ccccc2)nn1	25.6 (≈ 12.5 µg/mL)	12.8 (≈ 6.25 µg/mL)	25.6 (≈ 12.5 µg/mL)	12.8 (≈ 6.25 µg/mL)
OC(Cn1cncn1)(Cn1cncn1)c1ccc(F)cc1F [FLUCONAZOLE]	–	–	10.2 (≈ 3.12 µg/mL)	10.2 (≈ 3.12 µg/mL)
O=C(OCc1cn(Cc2ccccc2)nn1)c1cccc(C(=O)OCc2cn(Cc3ccccc3)nn2)n1	12.3 (≈ 6.27 µg/mL)	12.3 (≈ 6.27 µg/mL)	24.6 (≈ 12.5 µg/mL)	12.3 (≈ 6.27 µg/mL)
O=C(OCc1cn(CCc2ccccc2)nn1)c1cccc(C(=O)OCc2cn(CCc3ccccc3)nn2)n1	23.3 (≈ 12.5 µg/mL)	23.3 (≈ 12.5 µg/mL)	23.3 (≈ 12.5 µg/mL)	23.3 (≈ 12.5 µg/mL)
